In BindingDB's records for doi:10.1021/jm00096a020 (University of California, 1992):
Where “and” joins values, the source holds several entries; their conditions need not be identical. Equal entries are not always repeated.

Assays:
Pol polyprotein [1] = target: T1, Pol polyprotein (Human immunodeficiency virus 2, UniProt P88142); experiment: ChEBML_159124
Description: (§1) Inhibition of HIV-2 protease in 5%DMSO

[2] = target: T2, Human immunodeficiency virus type 1 protease (Human immunodeficiency virus 1, UniProt Q72874); experiment: ChEBML_79800
Description: (§2) Inhibitory concentration against HIV-1 protease in the absence of DMSO

[3] = target: T2, Human immunodeficiency virus type 1 protease; experiment: Inhibition of HIV-1 protease in 10% fetal calf serum(FCS)
How it was run: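 COS A6 cells, which constitutively release viral capsids, were exposed to inhibitor in Dulbecco's PBS for 15 min. An equal volume of medium with 10% FCS plus inhibitor was then added and incubation continued for 3.75 h. Capsids were isolated from the supernatant, and polyprotein processing was scored as p24 by ELISA.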

HIV-1 protease = experiment: Inhibitory concentration against HIV-1 protease
How it was run: (§3)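 Purified recombinant HIV PR activity was followed by cleavage of a decapeptide substrate. Incubation was 30–45 min at 37 °C, and hydrolysis products were quantified by HPLC.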

Pol polyprotein [4] = target: T1, Pol polyprotein; experiment: as §1
How it was run: as §3

HIV-2 protease [5] = experiment: Inhibitory concentration against HIV-2 protease
How it was run: as §3

[6] = target: T2, Human immunodeficiency virus type 1 protease; experiment: Inhibition of HIV-1 protease in 5%DMSO
How it was run: as §3

HIV-2 protease [7] = experiment: ChEBML_158058
Description: In vitro Inhibitory activity against HIV-2 protease in the presence of 5%DMSO

[8] = target: T2, Human immunodeficiency virus type 1 protease; experiment: as §2
How it was run: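 The water-soluble dipotassium salt was tested against aspartyl proteases with no DMSO present, and IC50 values were determined.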

[9] = target: HIV-2 protease (Human immunodeficiency virus 2); experiment: In vitro Inhibitory activity against HIV-2 protease in the presence of 5%DMSO
[10] = target: T2, Human immunodeficiency virus type 1 protease; experiment: Binding affinity against HIV-1 protease
How it was run: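 Purified recombinant HIV-1 protease (6 × 10^-4 mg/mL) preincubated 1 min with inhibitor in 50 mM sodium acetate pH 5.5, 1 mM DTT, 1 mM EDTA, 1 M NaCl. Decapeptide substrate then added, 30–45 min at 37 °C. Activity read by HPLC quantitation of hydrolysis products. Inhibition plotted as a Dixon plot at several substrate concentrations.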

[11] = target: HIV-2 protease (Human immunodeficiency virus 2); experiment: Inhibitory concentration against HIV-2 protease in the absence of DMSO

T1 sequence (P88142 whole entry): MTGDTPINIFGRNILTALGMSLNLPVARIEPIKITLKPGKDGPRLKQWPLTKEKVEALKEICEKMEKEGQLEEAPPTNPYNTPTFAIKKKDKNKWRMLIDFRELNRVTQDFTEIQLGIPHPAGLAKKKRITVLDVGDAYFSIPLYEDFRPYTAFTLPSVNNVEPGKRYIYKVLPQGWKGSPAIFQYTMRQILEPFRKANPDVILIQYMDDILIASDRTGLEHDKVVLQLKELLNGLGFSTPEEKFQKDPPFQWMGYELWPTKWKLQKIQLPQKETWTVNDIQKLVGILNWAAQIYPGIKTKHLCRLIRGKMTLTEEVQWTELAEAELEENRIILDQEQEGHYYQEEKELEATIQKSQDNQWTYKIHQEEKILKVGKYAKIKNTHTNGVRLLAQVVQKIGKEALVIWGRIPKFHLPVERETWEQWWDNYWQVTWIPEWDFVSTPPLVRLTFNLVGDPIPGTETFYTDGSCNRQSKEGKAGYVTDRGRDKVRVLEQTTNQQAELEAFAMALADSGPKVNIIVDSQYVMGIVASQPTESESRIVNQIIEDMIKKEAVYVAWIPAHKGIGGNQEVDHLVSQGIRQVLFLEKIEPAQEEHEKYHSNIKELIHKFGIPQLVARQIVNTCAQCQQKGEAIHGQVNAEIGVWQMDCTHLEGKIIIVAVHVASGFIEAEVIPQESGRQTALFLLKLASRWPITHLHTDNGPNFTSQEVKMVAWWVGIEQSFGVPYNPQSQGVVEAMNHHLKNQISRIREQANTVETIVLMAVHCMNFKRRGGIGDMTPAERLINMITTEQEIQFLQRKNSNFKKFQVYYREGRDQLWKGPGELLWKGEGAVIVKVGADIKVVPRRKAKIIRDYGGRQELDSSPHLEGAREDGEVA

Structure (SMILES): CC1=C(CCC(=O)O)/C2=C/c3c(CCC(=O)O)c(C)c4[n]3[Co][n]3/c(c(C)c(C(COC(=O)C5=CC5)OC(=O)C5=CC5)/c3=C/C3=NC(=C\4)/C(C(COC(=O)C4=CC4)OC(=O)C4=CC4)=C3C)=C\C1=N2 (stereo not drawn)
- IC50 (Pol polyprotein [1]): 1500 nM
- IC50 [2]: 2250 nM
- IC50 [3]: 25000 nM

Structure (SMILES): CC1=C(CCC(=O)O)c2cc3nc(cc4[nH]c(cc5[nH]c(cc1n2)c(C)c5C(COC(=O)C1=CC1)OC(=O)C1=CC1)c(C)c4C(COC(=O)C1=CC1)OC(=O)C1=CC1)C(C)=C3CCC(=O)O (stereo not drawn)
- IC50 (HIV-1 protease): 50 nM
- IC50 (Pol polyprotein [1]): 700 nM
- IC50 (Pol polyprotein [4]): 700 nM
- IC50 (HIV-2 protease [5]): 230 nM
- IC50 [3]: 25000 nM and > 150000 nM
- IC50 [6]: 185 nM

Structure (SMILES): CC1=C(CCC(=O)O)c2cc3nc(cc4[nH]c(cc5[nH]c(cc1n2)c(C)c5C(COC(=O)C1=CCC1)OC(=O)C1=CCC1)c(C)c4C(COC(=O)C1=CCC1)OC(=O)C1=CCC1)C(C)=C3CCC(=O)O (stereo not drawn)
- IC50 (HIV-2 protease [7]): 550 nM
- IC50 [3]: 10000 nM

Structure (SMILES): CC1=C(CCC(=O)O)/C2=C/c3c(CCC(=O)O)c(C)c4[n]3[Mn][n]3/c(c(C)c(C(COC(=O)C5=CC5)OC(=O)C5=CC5)/c3=C/C3=NC(=C\4)/C(C(COC(=O)C4=CC4)OC(=O)C4C=C4)=C3C)=C\C1=N2 (stereo not drawn)
- IC50 [8]: 100 nM
- IC50 [9]: 1200 nM
- Ki [10]: 85 nM
- IC50 [11]: 700 nM
- IC50 [3]: 65000 nM
- IC50 [6]: 400 nM

Structure (SMILES): CC1=C(CCC(=O)O)/C2=C/c3c(CCC(=O)O)c(C)c4[n]3[Cu][n]3/c(c(C)c(C(COC(=O)C5=CC5)OC(=O)C5=CC5)/c3=C/C3=NC(=C\4)/C(C(COC(=O)C4=CC4)OC(=O)C4=CC4)=C3C)=C\C1=N2 (stereo not drawn)
- IC50 (HIV-2 protease [7]): 470 nM
- IC50 (Pol polyprotein [1]): 2200 nM
- IC50 [8]: 725 nM
- Ki [10]: 140 nM
- IC50 [3]: > 70000 nM
- IC50 [6]: 975 nM
